Bioassay records: PubChem BioAssay, several laboratories
Most compounds without a hit are left out; they make up all but 2.8% or so of the library.
Measles CPE = compounds protecting cells from measles virus cytopathic effect, primary screen, measles RdRp inhibitor project, single point, MLSMR library, absorbance; Measles virus-infected cells, CPE protection; protection (pct of control), % at 4 µM; actives 1.5% (n = 140,000); in the data active = protection mostly above about 24%, no sharp cut-off; inactive = mostly below about 26%
NPY-Y1 PAM-ag = NPY-Y1 receptor potentiators or agonists, primary screen, cell-based | NPY-Y1 expressing cells, potentiator/agonist activation | activation, % at 3.6 µM | AID 1304, 2008 | Neuropeptide Y receptor type 1 (Homo sapiens), P25929 | actives 0.37% (n = 220,000); in the data active = activation above about 33%, passing the limit was not always enough;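 also: cells stimulated with NPY at EC10 then isoproterenol at EC100; 0% = low agonist plus stimulus and 100% = saturating agonist plus stimulus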
NPY Y2 blocker = NPY-Y2 receptor antagonists, primary screen, cell-based; Neuropeptide Y receptor type 2 (Homo sapiens), P49146; NPY-Y2 expressing cells, antagonist mode; inhibition, % at 2.7 µM; actives 0.99% (n = 140,000); in the data active = inhibition above about 17%;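 also: 0% = vehicle with agonist challenge and 100% = reference antagonist with challenge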
NPY Y1 blocker = NPY-Y1 receptor antagonists, primary screen, cell-based. inhibition, % at 3.6 µM. AID 1040, 2008. Neuropeptide Y receptor type 1 (Homo sapiens), P25929. HEK293-CNG Y1 cells, membrane potential fluorescence; NPY at EC95, then isoproterenol. actives 1% (n = 200,000);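 active = inhibition above the campaign mean inhibition of all tested compounds plus 3 SD, cut at about 20% in these data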;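 also: 0% = DMSO wells given NPY plus isoproterenol and 100% = isoproterenol alone without NPY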
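Assay system: HEK293 Y1/CNG channel cell line; Doses: single compound dose of 3.6 µM, 0.4% DMSO; Timing: dye 3 h, compound 60 min room temperature, stimulation 45 min; Technique: Membrane-potential fluorescent dye readout; Measure: % inhibition of NPY effect.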
NPY-Y2 PAM-ag = NPY-Y2 potentiators or agonists, primary screen, cell-based. AID 1359, 2008. activation, % at 3.6 µM. cells expressing NPY-Y2, potentiator/agonist read-out. Neuropeptide Y receptor type 2 (Homo sapiens), P49146. actives 0.45% (n = 220,000); in the data active = activation above about 27%;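 also: cells stimulated with NPY near EC25 plus isoproterenol at EC100; 0% = vehicle plus submaximal agonist and 100% = vehicle plus saturating agonist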
Rad51 HR inh = human RAD51 strand exchange inhibitors, primary screen, biochemical, fluorescence; hRad51 DNA strand exchange, fluorescence dequenching; inhibition, % at 10 µM; actives 0.085% (n = 200,000);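 active = inhibition above 40% at the single screening dose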;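 also: 0% = DMSO control wells and 100% = blanks with heterologous ssDNA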
Target sequence (Q06609 whole entry, looked up): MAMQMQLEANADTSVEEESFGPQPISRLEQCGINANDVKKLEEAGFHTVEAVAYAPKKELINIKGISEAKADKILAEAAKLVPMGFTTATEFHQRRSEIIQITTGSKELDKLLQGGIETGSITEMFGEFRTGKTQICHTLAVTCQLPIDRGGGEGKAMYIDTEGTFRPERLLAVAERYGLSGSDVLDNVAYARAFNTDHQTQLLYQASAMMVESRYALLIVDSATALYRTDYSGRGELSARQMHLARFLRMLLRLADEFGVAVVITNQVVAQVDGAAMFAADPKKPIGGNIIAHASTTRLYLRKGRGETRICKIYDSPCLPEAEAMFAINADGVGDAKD
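System: hRad51 filaments on single-stranded DNA; reagent: Fluorescein- and BHQ1-tagged 47-mer duplex; compound dosing: one concentration, 10 µM final; timing: filaments 15 min 37 °C, then compound 30 min; measured by: fluorescein emission 520 nm, excitation 485 nm; benchmarks: per-plate controls and blanks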
Numbers without * were called inactive; · = not tested or not shown.

SMILES	Measles CPE	NPY-Y1 PAM-ag	NPY Y2 blocker	NPY Y1 blocker	NPY-Y2 PAM-ag	Rad51 HR inh
CC(=O)Nc1ccc(S(=O)(=O)NC2=C(N3CCN(Cc4ccccc4)CC3)C(=O)c3ccccc3C2=O)cc1	14	5	-7	-12	4	·
CCC(CC)NCC(O)COc1ccc(Br)cc1 (centres undefined)	·	-13	·	3	1	0
O=S(=O)(Nc1ccccc1O)c1ccc(Cl)nc1	·	13	·	·	-3	·
COc1ccccc1CN(C(=O)Cc1cccs1)C(C(=O)NC1CCCC1)c1ccncc1 (centres undefined)	2	-30	19*	45*	-20	0
COc1ccc(NS(=O)(=O)c2ccc(NS(C)(=O)=O)cc2)cc1	4	10	1	-3	-16	5
Cc1ccc(S(=O)(=O)N2CCN(C)CC2)cc1-c1nnc2c3ccccc3c(C)nn12	21	-40	40*	37*	-4	3
COC(=O)c1cc(-c2ccc(OC)cc2)on1	·	-56	·	13	-18	-78
O=C(CCCC(=O)OCC(F)(F)C(F)F)Nc1ccc(NC(=O)CCCC(=O)OCC(F)(F)C(F)F)cc1	42*	-9	1	6	-1	-1
CCc1ccc(OCCOCC(O)CNC(C)(C)C)cc1 (centres undefined)	13	6	4	0	11	0
Cc1ccc(S(=O)(=O)c2cc3ccccc3oc2=Nc2ccc3c(c2)OCCO3)cc1	7	4	3	3	9	8
O=C(NC(=S)N1CCN(c2nc(-c3ccccc3)cs2)CC1)c1cncc(Br)c1	·	-5	·	2	-5	5
Cc1cc(C)c2c(N)c(C(=O)NC3CCCC3)sc2n1	·	21	·	-1	-9	1
O=C(Nc1cccs1)Nc1ccccc1Br	·	10	·	-7	-3	·
O=C(O)c1ccnc(Cl)c1	25*	-5	1	2	10	-14
Cc1ccc(N2CC(C(=O)N/N=C/c3cccc([N+](=O)[O-])c3)CC2=O)cc1 (centres undefined)	17	-17	2	6	-13	·
O=C1CC(N2CCOCC2)C(=O)N1Cc1ccc(N2CCCC2=O)cc1 (centres undefined)	42*	17	2	0	-10	0
COc1cccc(C(=O)Nc2ccc(F)c(F)c2F)c1	15	0	3	2	11	8
COc1ccc(OC)c2sc(N(CCN(C)C)C(=O)c3cc(Cl)sc3Cl)nc12	·	90*	·	-9	79*	10
Cc1ccc(OCC(=O)Nc2cccc(S(=O)(=O)N3CCCCC3)c2)c([N+](=O)[O-])n1	29*	-12	1	-1	4	-9
O=C1NC(=S)SC1=C1CCCC1	13	-26	5	-2	-14	-27
Cc1cc(NC(=O)COc2ccc(N(C)S(=O)(=O)c3ccccc3)cc2)no1	64*	18	5	1	-22	-11
Nc1ccc(Oc2ccc3c(c2)C(=O)N(CC2CCCO2)C3=O)cc1 (centres undefined)	·	7	·	·	-4	9
COc1cccc(C2NC(=O)c3ccccc3O2)c1OC (centres undefined)	18	19	2	12	5	2
Cc1ccc(CNCC(O)(c2ccccc2)c2ccc(F)cc2)cc1 (centres undefined)	43	-28	8	11	-23	·
NCCNc1ccc([N+](=O)[O-])c(NC2CC2)c1	15	-34	2	2	4	·
SMILES	Measles CPE	NPY-Y1 PAM-ag	NPY Y2 blocker	NPY Y1 blocker	NPY-Y2 PAM-ag	Rad51 HR inh
c1ccc2c(N3CCCCC3)nc(N3CCCC3)nc2c1	4	-53	32*	56*	-29	2
CCCc1[nH]nc2c1C(c1cc(OC)cc(OC)c1)C(C#N)=C(N)O2 (centres undefined)	83*	12	1	6	-2	1
COc1ccc(/C(N)=N/OC(=O)COc2ccccc2Cl)cc1	9	-30	7	8	-6	·
CCCn1nnnc1-c1cccc(Cl)c1	61*	-1	1	-2	-1	3
CC1CN(C(=O)COC(=O)c2cccs2)CC(C)O1 (centres undefined)	36*	-1	1	1	6	·
CN1CCN(S(=O)(=O)c2ccc(NC(=S)NC(=O)C(C)(C)C)cc2)CC1	·	10	·	-1	-1	16
COc1cc(C2NC(=O)NC(C)=C2C(=O)OCc2ccccc2)ccc1O (centres undefined)	16	·	·	·	·	·
O=C(NCc1ccccn1)C(=O)Nc1cccc2ccccc12	·	11	·	0	5	0
Nn1c(SCc2cccc(Br)c2)nnc1-c1cccnc1	·	2	·	·	-10	-2
CCC(=O)N(Cc1ccco1)C1CC(=O)N(c2ccccc2)C1=O (centres undefined)	12	13	2	-7	6	23
COc1cccc(NC(=O)c2cc(-c3cccnc3)nc3c(Cl)cccc23)c1	10	-45	10	11	-34	45*
CCOc1ccc(-n2nnnc2-c2nc3ccccc3s2)cc1	26*	8	9	4	12	2
CN1c2ccccc2C(O)=C(C(=S)Nc2ccc(F)c(Cl)c2)S1(=O)=O	41*	15	1	0	-13	-1
COc1ccc(NC(=O)c2cc3c(=O)n4ccccc4nc3n2C)cc1OC	·	5	·	4	2	-13
O=C(CSC(=S)N1CCOCC1)N1N=CCC1c1ccccc1 (centres undefined)	35*	-2	1	4	-7	5
O=C(CSc1nc(-c2ccccc2)c(-c2ccccc2)[nH]1)N1CCN(S(=O)(=O)c2ccccc2)CC1	28*	-2	4	2	0	0
CNc1nc(-c2ccccc2)nc(-c2ccccc2)c1C#N	61*	-1	4	-2	-5	-3
O=C(CSc1nnc(-c2ccccc2)n1-c1ccccc1)c1cccs1	9	49*	5	-2	31*	·
